Laboratory results published in ChEMBL document CHEMBL4689842, “EUbOPEN Chemogenomics Library wave 1” (2021).

What was measured:
Format in all cases: toxicity, cell-based
Fibroblast = test: Multiplex assay against human fibroblast
How it was run: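 On a CQ1 microscope at 37°C and 5% CO2, live cells were imaged after compound addition. They had been stained at seeding with Hoechst33342, BioTracker Green Microtubule Cytoskeleton Dye, MitoTracker Red and Annexin V Alexa Fluor 680. CellPathfinder machine-learning gating assigned cells to Hoechst high-intensity objects or normal cells, normal cells to healthy, pyknosed or fragmented nuclei, and pyknosed cells to mitotic or apoptotic. Tubulin, mitochondrial-mass and membrane-permeability phenotypes are per cents of healthy-nucleus cells.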

U2OS = test: Incucyte cell viability with U2OS; details: human, 10 µM, compound concentration 10 uM; further: filed as whole numbers so only -1 and 0 and 1 occur
HEK-293T = test: Incucyte cell viability with HEK293T; details: human, 10 µM, compound concentration 10 uM; further: filed as whole numbers so only -1 and 0 and 1 occur
[1] = 12 h, 1 µM, compound concentration 1 uM, replicate 1
[2] = 12 h, 1 µM, compound concentration 1 uM, replicate 2
[3] = 12 h, 10 µM, compound concentration 10 uM, replicate 1
[4] = 12 h, 10 µM, compound concentration 10 uM, replicate 2
[5] = 24 h, 1 µM, compound concentration 1 uM, replicate 1
[6] = 24 h, 1 µM, compound concentration 1 uM, replicate 2
[7] = 24 h, 10 µM, compound concentration 10 uM, replicate 1
[8] = 24 h, 10 µM, compound concentration 10 uM, replicate 2
[9] = 0 h, replicate number 1, timepoint 0 hours
[10] = 6 h, replicate number 1, timepoint 6 hours
[11] = 12 h, replicate number 1, timepoint 12 hours
[12] = 18 h, replicate number 1, timepoint 18 hours
[13] = 24 h, replicate number 1, timepoint 24 hours

## N#Cc1cnc(Nc2cc(NC[C@H]3CNCCO3)c(C(F)(F)F)cn2)cn1 [SRA-737]
Fibroblast; [1]
  Population Apoptotic (%): 65%
  Population Fragmented Nuclei (%): 23%
  Population Healthy Nuclei (%): 59%
  Population Hoechst High Intensity Objects (%): 13%
  Population Membrane Permeable-Phenotype (%): 9%
  Population Mitochondria Different-Phenotype (%): 1%
  Population Mitotic Cells (%): 34%
  Population Normal (%): 86%
  Population Tubulin-Different-Phenotype (%): 4%
  Total Cell Count: 196
Fibroblast; [2]
  Population Apoptotic (%): 37%
  Population Fragmented Nuclei (%): 60%
  Population Healthy Nuclei (%): 21%
  Population Hoechst High Intensity Objects (%): 35%
  Population Membrane Permeable-Phenotype (%): 10%
  Population Mitochondria Different-Phenotype (%): 0%
  Population Mitotic Cells (%): 62%
  Population Normal (%): 64%
  Population Pyknosed Nuclei (%): 17%
  Population Tubulin-Different-Phenotype (%): 0%
  Total Cell Count: 71
Fibroblast; [3]
  Population Apoptotic (%): 69%
  Population Fragmented Nuclei (%): 33%
  Population Healthy Nuclei (%): 53%
  Population Hoechst High Intensity Objects (%): 12%
  Population Membrane Permeable-Phenotype (%): 11%
  Population Mitochondria Different-Phenotype (%): 1%
  Population Mitotic Cells (%): 30%
  Population Normal (%): 87%
  Population Pyknosed Nuclei (%): 13%
  Population Tubulin-Different-Phenotype (%): 8%
  Total Cell Count: 288
Fibroblast; [4]
  Population Apoptotic (%): 28%
  Population Fragmented Nuclei (%): 58%
  Population Healthy Nuclei (%): 28%
  Population Hoechst High Intensity Objects (%): 34%
  Population Membrane Permeable-Phenotype (%): 7%
  Population Mitochondria Different-Phenotype (%): 35%
  Population Mitotic Cells (%): 71%
  Population Normal (%): 65%
  Population Pyknosed Nuclei (%): 14%
  Population Tubulin-Different-Phenotype (%): 21%
  Total Cell Count: 76
Fibroblast; [5]
  Population Apoptotic (%): 50%
  Population Fragmented Nuclei (%): 31%
  Population Healthy Nuclei (%): 56%
  Population Hoechst High Intensity Objects (%): 9%
  Population Membrane Permeable-Phenotype (%): 7%
  Population Mitochondria Different-Phenotype (%): 2%
  Population Mitotic Cells (%): 50%
  Population Normal (%): 90%
  Population Pyknosed Nuclei (%): 11%
  Population Tubulin-Different-Phenotype (%): 1%
  Total Cell Count: 205
Fibroblast; [6]
  Population Apoptotic (%): 42%
  Population Fragmented Nuclei (%): 63%
  Population Healthy Nuclei (%): 22%
  Population Hoechst High Intensity Objects (%): 24%
  Population Membrane Permeable-Phenotype (%): 9%
  Population Mitochondria Different-Phenotype (%): 9%
  Population Mitotic Cells (%): 57%
  Population Normal (%): 75%
  Population Pyknosed Nuclei (%): 14%
  Population Tubulin-Different-Phenotype (%): 18%
  Total Cell Count: 65
Fibroblast; [7]
  Population Apoptotic (%): 71%
  Population Fragmented Nuclei (%): 41%
  Population Healthy Nuclei (%): 48%
  Population Hoechst High Intensity Objects (%): 18%
  Population Membrane Permeable-Phenotype (%): 9%
  Population Mitochondria Different-Phenotype (%): 2%
  Population Mitotic Cells (%): 28%
  Population Normal (%): 81%
  Population Pyknosed Nuclei (%): 10%
  Population Tubulin-Different-Phenotype (%): 15%
  Total Cell Count: 342
Fibroblast; [8]
  Population Apoptotic (%): 28%
  Population Fragmented Nuclei (%): 59%
  Population Healthy Nuclei (%): 26%
  Population Hoechst High Intensity Objects (%): 27%
  Population Membrane Permeable-Phenotype (%): 15%
  Population Mitochondria Different-Phenotype (%): 30%
  Population Mitotic Cells (%): 71%
  Population Normal (%): 72%
  Population Pyknosed Nuclei (%): 14%
  Population Tubulin-Different-Phenotype (%): 30%
  Total Cell Count: 68
U2OS; [9]
  Growth Rate: 1
U2OS; 0 h, replicate number 2, timepoint 0 hours
  Growth Rate: 0
U2OS; [10]
  Growth Rate: 0
U2OS; [11]
  Growth Rate: 0
U2OS; [12]
  Growth Rate: 0
U2OS; [13]
  Growth Rate: 0
HEK-293T; [9]
  Growth Rate: 0
HEK-293T; [10]
  Growth Rate: 0
HEK-293T; [11]
  Growth Rate: 0
HEK-293T; [12]
  Growth Rate: 0
HEK-293T; [13]
  Growth Rate: 0
